Active and inactive are the calls of the source.
Tests used:
Peritoneal macrophage = experiment: Cytotoxicity against ICR mouse peritoneal macrophages assessed as reduction in cell viability up to 20 uM measured after 24 hrs by MTT assay; type: cell-based
Outline: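 Peritoneal macrophages from ICR mice, 2.0×10^4 cells/well in DMEM with 10% FBS. Cells exposed to compound for 24 h, then MTT (5 mg/ml in 0.9% NaCl) added for 4 h at 37 °C in 5% CO2. Absorbance read at 490 nm; final DMSO 0.1%.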

[1] = molecular target: Angiopoietin-1 receptor (Homo sapiens) (UniProt Q02763); experiment: Inhibition of wild-type human partial length TIE2 (N804 to T1112 residues) expressed in bacterial expression system at 1 uM by Kinomescan method
Outline: (§1)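 Single-concentration screen at 1 μM on the KINOMEscan panel (98 kinases), run by the platform provider. Results are given as percent of control: % Ctrl = [(test signal − positive control signal)/(negative control signal − positive control signal)] × 100. DMSO serves as negative control (100% Ctrl) and a control compound as positive control (0% Ctrl). Lower values mean stronger binding hits.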

[2] = molecular target: cAMP-dependent protein kinase catalytic subunit alpha (Homo sapiens) (UniProt P17612); experiment: Inhibition of wild-type human partial length PKAC-alpha (G10 to F351 residues) expressed in bacterial expression system at 1 uM by Kinomescan method
Outline: (§2)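 Binding-competition screen on the KINOMEscan platform, run by the provider, with the test compound at 1 μM. Readout is percent of control: (test signal − positive control signal)/(negative control signal − positive control signal) × 100. The DMSO negative control is set as 100% Ctrl and a control compound as 0% Ctrl. Lower values mean stronger hits.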

[3] = molecular target: Mitogen-activated protein kinase 9 (Homo sapiens) (UniProt P45984); experiment: Inhibition of wild-type human full length JNK2 (M1 to Q382 residues) expressed in mammalian expression system at 1 uM by Kinomescan method
Outline: (§3)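 KINOMEscan competition binding screen at 1 μM compound. Results reported as % of control = (test − positive control)/(DMSO negative control − positive control) × 100, where lower values mean stronger hits.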

[4] = molecular target: Protein kinase C epsilon type (Homo sapiens) (UniProt Q02156); experiment: Inhibition of wild-type human partial length PRKCE (A378 to P737 residues) expressed in mammalian expression system at 1 uM by Kinomescan method; outline: as §2
[5] = test system: Serine/threonine-protein kinase B-raf (Homo sapiens), P15056 [V600E]; experiment: Inhibition of human partial length BRAF V600E mutant (S429 to E741 residues) expressed in mammalian expression system at 1 uM by Kinomescan method; outline: as §3
[6] = molecular target: ALK tyrosine kinase receptor (Homo sapiens) (UniProt Q9UM73); experiment: Inhibition of wild-type human partial length ALK (I1088 to E1409 residues) expressed in mammalian expression system at 1 uM by Kinomescan method; outline: as §2
[7] = molecular target: Focal adhesion kinase 1 (Homo sapiens) (UniProt Q05397); experiment: Inhibition of wild-type human partial length FAK (D402 to R696 residues) expressed in bacterial expression system at 1 uM by Kinomescan method; outline: as §2
[8] = molecular target: NUAK family SNF1-like kinase 2 (Homo sapiens) (UniProt Q9H093); experiment: Inhibition of wild-type human partial length SNARK (P22 to A333 residues) expressed in mammalian expression system at 1 uM by Kinomescan method; outline: as §1
[9] = molecular target: Fibroblast growth factor receptor 3 (Homo sapiens) (UniProt P22607); experiment: Inhibition of wild-type human partial length FGFR3 (R442 to S771 residues) expressed in bacterial expression system at 1 uM by Kinomescan method; outline: as §2
[10] = molecular target: TGF-beta receptor type-1 (Homo sapiens) (UniProt P36897); experiment: Inhibition of wild-type human partial length TGFBR1 (D179 to M503 residues) expressed in bacterial expression system at 1 uM by Kinomescan method; outline: as §1
[11] = molecular target: Insulin-like growth factor 1 receptor (Homo sapiens) (UniProt P08069); experiment: Inhibition of wild-type human partial length IGF1R (L972 to D1294 residues) expressed in bacterial expression system at 1 uM by Kinomescan method; outline: as §2
[12] = molecular target: Tyrosine-protein kinase ABL1 (Homo sapiens) (UniProt P00519); experiment: Inhibition of wild-type human non-phosphorylated ABL1 (S229 to K512 residues) expressed in mammalian expression system at 1 uM by Kinomescan method; outline: as §3
[13] = molecular target: High affinity nerve growth factor receptor (Homo sapiens) (UniProt P04629); experiment: Inhibition of wild-type human partial length TRKA (G475 to G790 residues) expressed in mammalian expression system at 1 uM by Kinomescan method; outline: as §1
[14] = test system: Epidermal growth factor receptor (Homo sapiens), P00533 [L858R]; experiment: Inhibition of human partial length EGFR L858R mutant (R669 to V1011 residues) expressed in bacterial expression system at 1 uM by Kinomescan method
Outline: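 KINOMEscan competition binding panel (98 kinases) run by the provider, compound screened once at 1 μM. Read-out is percent of control: [(test signal − positive control signal)/(negative control signal − positive control signal)] × 100. DMSO negative control sets 100% Ctrl and a control compound sets 0% Ctrl; lower values mean stronger hits.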

[15] = molecular target: Inhibitor of nuclear factor kappa-B kinase subunit alpha (Homo sapiens) (UniProt O15111); experiment: Inhibition of wild-type human full length IKK-alpha (M1 to E745 residues) expressed in mammalian expression system at 1 uM by Kinomescan method; outline: as §3
[16] = molecular target: Serine/threonine-protein kinase PLK4 (Homo sapiens) (UniProt O00444); experiment: Inhibition of wild-type human partial length PLK4 (M1 to S273 residues) expressed in mammalian expression system at 1 uM by Kinomescan method; outline: as §2
[17] = molecular target: Tyrosine-protein kinase receptor UFO (Homo sapiens) (UniProt P30530); experiment: Inhibition of wild-type human partial length AXL (R497 to Y821 residues) expressed in bacterial expression system at 1 uM by Kinomescan method; outline: as §2
[18] = molecular target: Serine/threonine-protein kinase pim-2 (Homo sapiens) (UniProt Q9P1W9); experiment: Inhibition of wild-type human partial length PIM2 (M1 to E291 residues) expressed in bacterial expression system at 1 uM by Kinomescan method; outline: as §2
[19] = molecular target: Myeloid differentiation primary response protein MyD88 (Homo sapiens) (UniProt Q99836); experiment: Binding affinity to recombinant MyD88 (unknown origin) by surface plasmon resonance analysis
Mus musculus = experiment: Antiinflammatory activity in LPS-induced C57BL/6 mouse model of acute lung injury assessed as reduction in TNFalpha level at 5 to 10 mg/kg, iv pretreated for 15 mins followed by LPS stimulation and measured after 6 hrs by ELISA; type: functional, organism-based
Outline: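 Male C57BL/6 mice (18−22 g; n=8 per group). Compound in 0.1% CMC-Na given by tail vein injection 15 min before intraperitoneal LPS (20 mg/kg); controls received saline. Mice were sacrificed 6 h after LPS, and serum and lung tissue were collected.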

[20] = molecular target: Proto-oncogene tyrosine-protein kinase Src (Homo sapiens) (UniProt P12931); experiment: Inhibition of wild-type human partial length SRC (L240 to L536 residues) expressed in bacterial expression system at 1 uM by Kinomescan method; outline: as §1

NUAK family SNF1-like kinase 2 (Homo sapiens), sequence (Q9H093 whole entry, the tested form may be a part): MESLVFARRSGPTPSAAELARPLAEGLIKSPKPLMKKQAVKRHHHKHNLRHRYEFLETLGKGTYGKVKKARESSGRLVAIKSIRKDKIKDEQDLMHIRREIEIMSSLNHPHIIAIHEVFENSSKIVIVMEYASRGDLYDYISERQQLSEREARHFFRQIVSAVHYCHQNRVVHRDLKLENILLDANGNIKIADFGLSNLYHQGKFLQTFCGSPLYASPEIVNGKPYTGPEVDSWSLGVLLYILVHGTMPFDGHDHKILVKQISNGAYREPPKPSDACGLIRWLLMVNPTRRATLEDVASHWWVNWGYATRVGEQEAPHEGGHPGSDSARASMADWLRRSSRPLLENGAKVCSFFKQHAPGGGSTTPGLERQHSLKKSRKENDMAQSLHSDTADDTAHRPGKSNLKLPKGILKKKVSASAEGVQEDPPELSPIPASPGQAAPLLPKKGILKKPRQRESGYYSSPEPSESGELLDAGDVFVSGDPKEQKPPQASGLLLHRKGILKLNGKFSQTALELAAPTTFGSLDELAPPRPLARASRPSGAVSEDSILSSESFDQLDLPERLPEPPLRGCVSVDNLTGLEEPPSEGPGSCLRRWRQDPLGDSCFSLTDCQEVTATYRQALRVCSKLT
Serine/threonine-protein kinase pim-2 (Homo sapiens), sequence (Q9P1W9 whole entry, looked up, the tested form may be a part): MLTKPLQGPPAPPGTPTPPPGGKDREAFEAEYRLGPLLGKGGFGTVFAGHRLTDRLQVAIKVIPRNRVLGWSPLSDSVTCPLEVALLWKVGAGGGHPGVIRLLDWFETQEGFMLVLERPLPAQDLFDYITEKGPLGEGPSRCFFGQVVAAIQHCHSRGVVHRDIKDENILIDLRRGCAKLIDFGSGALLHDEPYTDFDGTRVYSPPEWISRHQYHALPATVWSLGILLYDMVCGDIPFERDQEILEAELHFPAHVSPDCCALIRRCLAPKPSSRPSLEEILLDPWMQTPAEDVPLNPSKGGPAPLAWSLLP
Serine/threonine-protein kinase PLK4 (Homo sapiens), sequence (O00444 whole entry, the tested form may be a part): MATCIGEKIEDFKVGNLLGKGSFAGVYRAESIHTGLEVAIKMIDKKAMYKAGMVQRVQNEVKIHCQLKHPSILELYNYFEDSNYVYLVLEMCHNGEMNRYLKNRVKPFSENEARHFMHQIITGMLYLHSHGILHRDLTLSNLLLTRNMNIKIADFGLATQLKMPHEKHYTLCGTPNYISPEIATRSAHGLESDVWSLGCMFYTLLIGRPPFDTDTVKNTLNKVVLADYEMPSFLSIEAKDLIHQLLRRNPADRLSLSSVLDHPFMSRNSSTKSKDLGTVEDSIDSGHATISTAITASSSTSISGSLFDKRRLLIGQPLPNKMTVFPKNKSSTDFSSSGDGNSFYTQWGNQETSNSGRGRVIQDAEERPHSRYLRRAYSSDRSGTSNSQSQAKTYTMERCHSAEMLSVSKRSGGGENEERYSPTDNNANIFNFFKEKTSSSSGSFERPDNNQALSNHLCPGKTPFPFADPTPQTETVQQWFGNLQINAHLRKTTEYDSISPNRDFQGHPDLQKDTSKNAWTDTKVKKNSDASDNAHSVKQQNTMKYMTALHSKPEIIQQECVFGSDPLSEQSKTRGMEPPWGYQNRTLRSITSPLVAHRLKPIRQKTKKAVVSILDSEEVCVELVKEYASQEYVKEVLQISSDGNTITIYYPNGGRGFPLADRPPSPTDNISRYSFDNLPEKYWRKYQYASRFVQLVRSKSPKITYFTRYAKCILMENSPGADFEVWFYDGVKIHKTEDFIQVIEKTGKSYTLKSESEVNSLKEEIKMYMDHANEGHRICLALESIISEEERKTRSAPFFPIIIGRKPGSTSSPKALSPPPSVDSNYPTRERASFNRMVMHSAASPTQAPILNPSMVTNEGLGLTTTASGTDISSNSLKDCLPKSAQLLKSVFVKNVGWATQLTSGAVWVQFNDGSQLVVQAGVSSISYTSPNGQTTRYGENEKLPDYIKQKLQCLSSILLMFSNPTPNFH
Serine/threonine-protein kinase B-raf (Homo sapiens), P15056 [V600E], sequence (P15056 whole entry V600E, the tested form may be a part): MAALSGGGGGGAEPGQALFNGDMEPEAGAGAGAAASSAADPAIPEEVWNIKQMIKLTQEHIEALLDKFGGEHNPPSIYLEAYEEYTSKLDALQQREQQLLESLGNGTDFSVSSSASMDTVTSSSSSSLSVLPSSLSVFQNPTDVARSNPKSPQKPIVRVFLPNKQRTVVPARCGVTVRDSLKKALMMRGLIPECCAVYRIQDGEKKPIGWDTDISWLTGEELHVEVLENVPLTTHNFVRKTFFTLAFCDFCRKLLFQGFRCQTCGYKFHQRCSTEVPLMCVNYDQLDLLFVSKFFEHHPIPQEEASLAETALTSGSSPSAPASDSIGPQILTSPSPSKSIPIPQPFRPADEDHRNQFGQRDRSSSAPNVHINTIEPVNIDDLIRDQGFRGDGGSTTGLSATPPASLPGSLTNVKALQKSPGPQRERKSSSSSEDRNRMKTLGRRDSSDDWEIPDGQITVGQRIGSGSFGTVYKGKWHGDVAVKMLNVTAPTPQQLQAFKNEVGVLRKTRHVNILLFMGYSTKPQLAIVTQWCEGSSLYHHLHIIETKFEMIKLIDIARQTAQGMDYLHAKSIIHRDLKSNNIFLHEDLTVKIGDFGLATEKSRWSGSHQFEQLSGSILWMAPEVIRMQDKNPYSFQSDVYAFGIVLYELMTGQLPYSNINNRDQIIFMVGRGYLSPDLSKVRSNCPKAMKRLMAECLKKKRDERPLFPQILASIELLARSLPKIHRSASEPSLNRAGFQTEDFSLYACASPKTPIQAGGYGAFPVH
Inhibitor of nuclear factor kappa-B kinase subunit alpha (Homo sapiens), sequence (O15111 whole entry, the tested form may be a part): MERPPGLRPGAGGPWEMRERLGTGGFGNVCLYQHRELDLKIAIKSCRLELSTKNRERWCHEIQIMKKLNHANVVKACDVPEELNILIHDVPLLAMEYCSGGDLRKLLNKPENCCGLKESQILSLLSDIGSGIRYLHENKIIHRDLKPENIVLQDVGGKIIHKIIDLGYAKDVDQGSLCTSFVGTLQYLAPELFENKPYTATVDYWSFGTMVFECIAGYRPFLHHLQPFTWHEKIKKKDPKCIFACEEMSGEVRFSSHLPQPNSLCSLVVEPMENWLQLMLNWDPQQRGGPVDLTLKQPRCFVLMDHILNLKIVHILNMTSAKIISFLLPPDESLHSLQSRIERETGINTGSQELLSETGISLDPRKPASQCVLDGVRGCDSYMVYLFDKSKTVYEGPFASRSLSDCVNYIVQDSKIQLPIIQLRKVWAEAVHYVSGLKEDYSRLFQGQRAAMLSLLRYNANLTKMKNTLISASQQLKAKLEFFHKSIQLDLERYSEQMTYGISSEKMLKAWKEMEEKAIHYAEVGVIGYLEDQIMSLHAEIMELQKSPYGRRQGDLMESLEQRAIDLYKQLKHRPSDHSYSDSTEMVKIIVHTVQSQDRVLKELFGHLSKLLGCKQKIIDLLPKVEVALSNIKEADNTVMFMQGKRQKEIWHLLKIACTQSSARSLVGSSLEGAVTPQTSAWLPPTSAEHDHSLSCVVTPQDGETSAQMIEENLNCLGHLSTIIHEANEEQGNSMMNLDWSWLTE
Epidermal growth factor receptor (Homo sapiens), P00533 [L858R], sequence (P00533 whole entry L858R, the tested form may be a part): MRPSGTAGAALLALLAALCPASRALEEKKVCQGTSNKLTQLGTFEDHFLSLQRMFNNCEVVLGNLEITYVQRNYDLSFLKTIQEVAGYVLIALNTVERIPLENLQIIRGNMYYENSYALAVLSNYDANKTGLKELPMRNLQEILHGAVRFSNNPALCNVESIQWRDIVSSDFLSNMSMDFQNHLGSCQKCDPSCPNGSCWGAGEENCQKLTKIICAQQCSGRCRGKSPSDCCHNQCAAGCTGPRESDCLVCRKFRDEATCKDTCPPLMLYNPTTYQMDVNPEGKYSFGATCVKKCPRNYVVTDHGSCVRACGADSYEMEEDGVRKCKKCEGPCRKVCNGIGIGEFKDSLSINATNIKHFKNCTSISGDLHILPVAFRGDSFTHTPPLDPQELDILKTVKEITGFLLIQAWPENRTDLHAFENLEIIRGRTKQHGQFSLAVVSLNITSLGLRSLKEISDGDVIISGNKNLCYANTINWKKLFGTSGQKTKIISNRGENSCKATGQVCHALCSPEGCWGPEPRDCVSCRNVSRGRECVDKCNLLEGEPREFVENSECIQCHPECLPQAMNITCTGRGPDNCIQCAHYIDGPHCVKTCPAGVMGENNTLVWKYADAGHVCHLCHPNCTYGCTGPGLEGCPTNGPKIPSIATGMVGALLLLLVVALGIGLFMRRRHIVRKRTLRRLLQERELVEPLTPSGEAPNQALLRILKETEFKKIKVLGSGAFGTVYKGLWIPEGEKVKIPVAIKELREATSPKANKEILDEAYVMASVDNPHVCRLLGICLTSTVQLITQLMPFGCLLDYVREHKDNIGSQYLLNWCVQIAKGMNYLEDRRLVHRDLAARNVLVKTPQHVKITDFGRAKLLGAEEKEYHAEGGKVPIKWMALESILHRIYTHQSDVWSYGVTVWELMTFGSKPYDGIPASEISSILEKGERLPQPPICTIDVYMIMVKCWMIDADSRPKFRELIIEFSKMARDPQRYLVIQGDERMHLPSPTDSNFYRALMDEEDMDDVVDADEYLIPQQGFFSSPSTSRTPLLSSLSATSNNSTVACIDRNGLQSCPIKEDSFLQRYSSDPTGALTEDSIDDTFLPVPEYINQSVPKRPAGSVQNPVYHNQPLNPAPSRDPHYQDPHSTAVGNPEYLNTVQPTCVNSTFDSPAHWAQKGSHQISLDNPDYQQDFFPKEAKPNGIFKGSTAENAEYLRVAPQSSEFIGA
Myeloid differentiation primary response protein MyD88 (Homo sapiens), sequence (Q99836 whole entry): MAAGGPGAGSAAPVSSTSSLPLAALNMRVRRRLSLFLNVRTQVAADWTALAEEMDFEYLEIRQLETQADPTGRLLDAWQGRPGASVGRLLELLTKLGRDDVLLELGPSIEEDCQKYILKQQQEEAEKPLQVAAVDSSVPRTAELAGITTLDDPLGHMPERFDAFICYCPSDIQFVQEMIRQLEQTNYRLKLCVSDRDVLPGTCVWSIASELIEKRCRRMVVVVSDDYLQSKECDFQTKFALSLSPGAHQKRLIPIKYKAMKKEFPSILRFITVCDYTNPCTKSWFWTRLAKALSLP

O=C(Nc1ccc2[nH]nc(-c3ccc4[nH]ccc4c3)c2c1)c1c(Cl)cccc1Cl
inactive: inhibition [1] | inhibition [2] | inhibition [3] | inhibition [4] | inhibition [5] | inhibition [6] | inhibition [7] | inhibition [8] | inhibition [9] | inhibition [10] | inhibition [11] | inhibition [12] | inhibition [13] | inhibition [14] | inhibition [15] | inhibition [16] | inhibition [17] | inhibition [18] | Activity [19] | inhibition [20]
active: Activity (Mus musculus)
Non-Toxic: Activity (Peritoneal macrophage)
